The source made the active and inactive calls. No cut-off for these calls is given here.
Legend:
[1] = Prodrug activation assessed as Francisella tularensis PNP-mediated compound cleavage at 100 uM by reverse phase HPLC analysis
Procedure, shortened: (§1)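 Reactions held 50 mM potassium phosphate (pH 7.4) and 100 µM substrate at 25°C. Enzyme was titrated to keep cleavage linear: native F. tularensis PNP from crude extract or recombinant E. coli SAH/MTA hydrolase. Samples were taken at 0–2 h and stopped by boiling. Base and nucleoside were resolved by C18 reverse-phase HPLC at 254 nm. Activity is nmol/mg protein/hr, the average of at least two experiments; detection limit is 1 nmol/mg/hr.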

[2] = Prodrug activation assessed as recombinant Escherichia coli PNP-mediated compound cleavage at 100 uM by reverse phase HPLC analysis
Procedure, shortened: (§2)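 Cleavage assay: 100 µM substrate in 50 mM potassium phosphate pH 7.4, with enzyme amount adjusted for a linear rate, at 25°C; aliquots at 0, 0.25, 0.5, 1, 2 h, stopped by boiling, filtered. Specific activity = nmol product/mg protein/time. Detection limit 1 nmol/mg/hr; mean of at least two experiments.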

[3] = target: Purine nucleoside phosphorylase (Sulfolobus solfataricus (strain ATCC 35092 / DSM 1617 / JCM 11322 /P2), UniProt P50389); assay: Prodrug activation assessed as recombinant Sulfolobus solfataricus MTAP-mediated compound cleavage at 100 uM by reverse phase HPLC analysis; settings: saccharolobus solfataricus
Procedure, shortened: as §2, with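 “filtered. Reverse-phase C-18 HPLC, 50 mM ammonium dihydrogen phosphate pH 4.5 with 1.25–5% acetonitrile, 254 nm detection.” for “filtered.”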

[4] = target: T1, Purine nucleoside phosphorylase (Homo sapiens, UniProt P00491); assay: Prodrug activation assessed as recombinant human PNP-mediated compound cleavage at 100 uM by reverse phase HPLC analysis
T1 sequence (P00491 whole entry): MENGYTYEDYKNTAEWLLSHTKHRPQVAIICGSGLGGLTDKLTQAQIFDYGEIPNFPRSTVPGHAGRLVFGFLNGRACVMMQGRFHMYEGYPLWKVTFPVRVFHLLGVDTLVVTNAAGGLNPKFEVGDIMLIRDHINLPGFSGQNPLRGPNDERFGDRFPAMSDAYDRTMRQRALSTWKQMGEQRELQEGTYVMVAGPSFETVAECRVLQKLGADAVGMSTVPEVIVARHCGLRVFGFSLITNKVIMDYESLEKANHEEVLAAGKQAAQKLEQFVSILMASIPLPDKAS
Procedure, shortened: as §2, with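 “filtered. Reverse-phase C-18 HPLC, 50 mM ammonium dihydrogen phosphate pH 4.5 with 1.25–5% acetonitrile, 254 nm detection.” for “filtered.”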

[5] = Prodrug activation assessed as recombinant Trichomonas vaginalis PNP-mediated compound cleavage at 100 uM by reverse phase HPLC analysis
Procedure, shortened: as §2, with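 “filtered. Reverse-phase C-18 HPLC, 50 mM ammonium dihydrogen phosphate pH 4.5 with 1.25–5% acetonitrile, 254 nm detection.” for “filtered.”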

[6] = target: 5'-methylthioadenosine/S-adenosylhomocysteine nucleosidase (Escherichia coli O157:H7, UniProt P0AF14); assay: Prodrug activation assessed as recombinant Escherichia coli SAH/MTA hydrolase-mediated compound cleavage at 100 uM by reverse phase HPLC analysis; procedure, shortened: as §1
[7] = Prodrug activation assessed as recombinant Escherichia coli PNP M64V mutant-mediated compound cleavage at 100 uM by reverse phase HPLC analysis
[8] = Antitumor activity against human D54MG cells expressing Escherichia coli PNP xenografted in nude mouse assessed as time for tumor growth delay at 33 mg/kg; type: functional
[9] = Prodrug activation in human D54MG cells expressing Escherichia coli PNP xenografted in nude mouse assessed as Escherichia coli PNP-mediated compound cleavage per mg of tumor tissue; settings: in vivo
[10] = target: T2, S-methyl-5'-thioadenosine phosphorylase (Homo sapiens, UniProt Q13126); assay: Prodrug activation assessed as recombinant human MTAP-mediated compound cleavage at 100 uM by reverse phase HPLC analysis
T2 sequence (Q13126 whole entry): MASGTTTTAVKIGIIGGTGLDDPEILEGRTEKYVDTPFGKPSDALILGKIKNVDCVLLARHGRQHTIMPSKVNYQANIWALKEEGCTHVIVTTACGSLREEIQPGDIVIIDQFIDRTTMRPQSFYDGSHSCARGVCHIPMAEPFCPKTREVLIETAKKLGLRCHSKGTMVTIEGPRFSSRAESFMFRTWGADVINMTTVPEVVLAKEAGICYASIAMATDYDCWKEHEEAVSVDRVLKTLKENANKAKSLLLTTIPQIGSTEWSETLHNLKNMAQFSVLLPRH
Procedure, shortened: as §2, with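 “filtered. Reverse-phase C-18 HPLC, 50 mM ammonium dihydrogen phosphate pH 4.5 with 1.25–5% acetonitrile, 254 nm detection.” for “filtered.”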

[11] = Terminal half life of compound in mouse plasma at 67 mg/kg, ip by reverse phase HPLC analysis; type: ADME, organism-based; settings: read-out: beta t1/2
[12] = Antitumor activity against human D54MG cells expressing Escherichia coli PNP xenografted in mouse assessed as time for tumor growth delay at 67 mg/kg; type: functional
[13] = Antitumor activity against human D54MG cells expressing Escherichia coli PNP M64V mutant xenografted in mouse assessed as time for tumor growth delay at maximum tolerated dose; type: functional
Procedure, shortened: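 Subcutaneous flank xenografts in nude mice (nu/nu) used a 90/10 mix of parental and M64V PNP-transduced D54MG glioma cells (2 x 10⁷ total cells). Starting on day 17, when tumors were about 300 mg, mice received ip doses of 5, 10 or 20 mg/kg five times daily (every 2 h) for 3 days, with 6 mice per group. Calipers were read twice weekly and weight was taken as length x width²/2.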

[14] = tested on: D54MG; assay: Antitumor activity against human D54MG cells expressing Escherichia coli PNP M64V mutant xenografted in nude mouse assessed as inhibition of tumor growth at 10 and 20 mg/kg, administered via peritoneal cavity 5 times a day (every 2 hrs) for 3 consecutive days measured on day 17 to 19 after tumor implantation; type: functional, organism-based
Procedure, shortened: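 Xenograft: parental and M64V-PNP-transduced D54MG human glioma cells mixed so 10% express M64V; 2 x 10⁷ total cells injected sc into flanks of nu/nu nude mice. At ~300 mg tumors (day 17), ip dosing 5 times daily (every 2 h) for 3 consecutive days at 5, 10 or 20 mg/kg; 6 mice/group. Tumors measured with calipers twice weekly; weight = length x width²/2; mean and SEM.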

[15] = Prodrug activation in human D54MG cells expressing Escherichia coli PNP M64V mutant xenografted in nude mouse assessed as Escherichia coli PNP M64V mutant-mediated compound cleavage per mg of tumor tissue at 5-20 mg/kg administered via peritoneal cavity 5 times a day (every 2 hrs) for 3 consecutive days measured on day 17; type: organism-based; settings: in vivo, ip
Procedure, shortened: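 Tumor extracts were taken from mice bearing D54 xenografts with 10% M64V-PNP-expressing cells, removed at start of treatment (day 17). Cleavage of the prodrug substrate was reported as nmoles cleaved/mg-hr; N = 3.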

[16] = Terminal half life of compound in mouse at 100 mg/kg, ip by reverse phase HPLC analysis; type: ADME, organism-based; settings: in vivo, read-out: beta t1/2

Sequence of 5'-methylthioadenosine/S-adenosylhomocysteine nucleosidase (P0AF14 whole entry): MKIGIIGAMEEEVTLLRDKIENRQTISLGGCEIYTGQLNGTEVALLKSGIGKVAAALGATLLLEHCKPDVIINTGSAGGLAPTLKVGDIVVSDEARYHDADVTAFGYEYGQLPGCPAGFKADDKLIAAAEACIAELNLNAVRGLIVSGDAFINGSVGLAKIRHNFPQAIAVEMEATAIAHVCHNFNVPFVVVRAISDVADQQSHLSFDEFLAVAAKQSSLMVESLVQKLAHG
Sequence of Purine nucleoside phosphorylase (Sulfolobus solfataricus (strain ATCC 35092 / DSM 1617 / JCM 11322 /P2), UniProt P50389) (P50389 whole entry): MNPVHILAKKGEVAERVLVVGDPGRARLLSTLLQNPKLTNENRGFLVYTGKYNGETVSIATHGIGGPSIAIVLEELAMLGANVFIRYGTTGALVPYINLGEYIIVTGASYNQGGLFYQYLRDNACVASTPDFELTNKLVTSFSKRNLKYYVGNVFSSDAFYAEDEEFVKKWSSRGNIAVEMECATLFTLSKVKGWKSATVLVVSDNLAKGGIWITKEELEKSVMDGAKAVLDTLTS

Compound | Drug metabolism [1] | Drug metabolism [2] | Drug metabolism [3] | Drug metabolism [4] | Drug metabolism [5] | Drug metabolism [6] | Drug metabolism [7] | Time [8] | Drug metabolism [9] | Drug metabolism [10] | half-life [11] | Time [12] | Time [13] | inhibition [14] | Drug metabolism [15] | half-life [16]
OC[C@H]1O[C@@H](n2cnc3c(O)ncnc32)[C@H](O)[C@@H]1O [INOSINE] | 2000 nmol/mg/h | 342000 nmol/mg/h | 84000 nmol/mg/h | 391000 nmol/mg/h | 154000 nmol/mg/h | – | – | – | – | – | – | – | – | – | – | –
Cc1ncnc2c1ncn2[C@H]1C[C@H](O)[C@@H](CO)O1 | 3900 nmol/mg/h | 528000 nmol/mg/h | 12000 nmol/mg/h | 35 nmol/mg/h | 484000 nmol/mg/h | 30 nmol/mg/h | 593000 nmol/mg/h | 22 days | 40 nmol/mg/h | < 1 nmol/mg/h | 14 min | 22 days | – | – | – | –
Cc1ncnc2c1ncn2[C@@H]1O[C@H](CO)[C@@H](O)[C@H]1O | 4800 nmol/mg/h | 96000 nmol/mg/h | 4000 nmol/mg/h | 12 nmol/mg/h | 155000 nmol/mg/h | 290 nmol/mg/h | 176000 nmol/mg/h | – | – | – | – | – | – | – | – | –
Nc1ncnc2c1ncn2[C@@H]1O[C@H](CO)[C@@H](O)[C@H]1O [ADENOSINE] | 2100 nmol/mg/h | – | 57000 nmol/mg/h | – | 501000 nmol/mg/h | 2100 nmol/mg/h | – | – | – | 596 nmol/mg/h | – | – | – | – | – | –
Cc1ncnc2c1ncn2[C@@H]1O[C@H]([C@H](C)O)[C@@H](O)[C@H]1O | 100 nmol/mg/h | 915 nmol/mg/h | 1500 nmol/mg/h | < 1 nmol/mg/h | 8400 nmol/mg/h | 51 nmol/mg/h | 86000 nmol/mg/h | – | – | 4 nmol/mg/h | – | – | >32 days | Active | 365 nmol/mg/h | 21 min
Cc1ncnc2c1ncn2[C@@H]1O[C@@H](CO)[C@@H](O)[C@H]1O | 180 nmol/mg/h | 218 nmol/mg/h | 1400 nmol/mg/h | – | 10000 nmol/mg/h | 36 nmol/mg/h | 10000 nmol/mg/h | – | – | < 1 nmol/mg/h | – | – | – | – | – | –
